The target of the experiment is T1, Gonadotropin-releasing hormone receptor (Homo sapiens, UniProt P30968).
T1 sequence (P30968 whole entry): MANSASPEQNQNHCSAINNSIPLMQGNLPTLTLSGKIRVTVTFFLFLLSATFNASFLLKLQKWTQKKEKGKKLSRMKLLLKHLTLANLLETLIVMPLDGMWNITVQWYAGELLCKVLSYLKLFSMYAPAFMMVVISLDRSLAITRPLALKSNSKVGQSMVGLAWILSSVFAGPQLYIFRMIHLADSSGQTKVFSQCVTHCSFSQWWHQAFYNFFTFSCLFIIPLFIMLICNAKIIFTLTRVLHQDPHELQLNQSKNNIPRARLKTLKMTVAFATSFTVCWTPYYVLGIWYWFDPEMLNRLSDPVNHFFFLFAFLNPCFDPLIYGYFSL
Description: Competitive antagonism of GnRH-induced response in the reporter gene assay. The gist of the method:
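Same HEK293 human GnRH receptor luciferase reporter cells. Seven-point GnRH curve (10 µM to 10 pM final) run in duplicate without or with four to five increasing compound concentrations (10 min preincubation, 37 °C), then 5 h and luminescence. GnRH EC50 at each level by four-parameter logistic fit, giving pA2; mean of two determinations in duplicate.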

*1 amine or outer side, *2 acyl side, *3 side chain or, on linkers, in order; H or OH if unused. Where a SMILES comes first, the peptide text is derived from it. [ ]: non-standard residue; d: D form. Phe(4-NH(5-NH2triazol-3-yl)) = Nc1nc(Nc2ccc(C[C@H](N)C(=O)O)cc2)n[nH]1; X1 = Nc1nc(Nc2ccc(C[C@@H](N[*:1])C(=O)[*:2])cc2)n[nH]1; dPhe(4-Cl) = N[C@H](Cc1ccc(Cl)cc1)C(=O)O; d2Nal = N[C@H](Cc1ccc2ccccc2c1)C(=O)O; Lys(iPr) = CC(C)NCCCC[C@H](N)C(=O)O; d3Pal = N[C@H](Cc1cccnc1)C(=O)O

The molecule `CC(=O)N[C@H](Cc1ccc2ccccc2c1)C(=O)N[C@H](Cc1ccc(Cl)cc1)C(=O)N[C@H](Cc1cccnc1)C(=O)N[C@@H](CO)C(=O)N[C@@H](Cc1ccc(Nc2n[nH]c(N)n2)cc1)C(=O)N[C@H](Cc1ccc(Nc2n[nH]c(N)n2)cc1)C(=O)N[C@@H](CC(C)C)C(=O)N[C@@H](CCCCNC(C)C)C(=O)N1CCC[C@H]1C(=O)N[C@H](C)C(N)=O` [Ac-D-Nal-[D-(pCl)Phe]-D-Pal-Ser-[Aph(Atz)]-D-[Aph(Atz)]-Leu-ILys-Pro-DAla-NH2] (Ac-[d2Nal][dPhe(4-Cl)][d3Pal]S[Phe(4-NH(5-NH2triazol-3-yl))][X1]L[Lys(iPr)]P[dA]-NH2) yielded an equilibrium dissociation constant (Kd) of 1.58 nM.
Next, `CC(=O)Nc1ccc(C[C@@H](NC(=O)[C@H](Cc2ccc(NC(=O)C3CNC(=O)N3)cc2)NC(=O)[C@H](CO)NC(=O)[C@@H](Cc2cccnc2)NC(=O)[C@@H](Cc2ccc(Cl)cc2)NC(=O)[C@@H](Cc2ccc3ccccc3c2)NC(C)=O)C(=O)N[C@@H](CC(C)C)C(=O)N[C@@H](CCCCNC(C)C)C(=O)N2CCC[C@H]2C(=O)N[C@H](C)C(N)=O)cc1` (stereo partly drawn) [Ac-D-Nal-[D-(pCl)Phe]-D-Pal-Ser-[Aph(Imz)]-D-[Aph(Ac)]-Leu-ILys-Pro-DAla-NH2]: 0.631 nM.
